pIC50: −log10 of the molar value. The source made the active and inactive calls. The calls are words filed in the database; no cut-off is given here.
Key:
[1] = test system: Radical scavenging activity; assay: Antioxidant activity assessed as DPPH free radical scavenging activity after 30 mins by spectrophotometry; type: functional; details: for pIC50: read-out: IC50
[2] = test system: Mus musculus; assay: Antiinflammatory activity in CD1 mouse ear dermatitis model assessed as inhibition of Croton oil-induced ear edema at 0.10 umol administered topically per cm'2 of ear measured after induction of dermatitis relative to untreated control; type: functional
Procedure, shortened: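 Male CD-1 mice (28–32 g), anesthetized with ketamine 145 mg/kg i.p.; right ear (about 1 cm2) given 80 μg croton oil in 15 μL acetone, with test substance co-applied in acetone; left ear left untreated. Controls received irritant only. 6 mm punches taken from both ears; edema = weight difference treated minus untreated; % inhibition vs controls. ID50 by graphic interpolation of log dose–effect curves; ANOVA with Dunnett's test.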

[3] = test system: Mus musculus; assay: Antiinflammatory effect in CD1 mouse ear dermatitis model assessed as reduction in cellular changes at 0.4 umol administered topically per cm'2 of ear measured after 6 hrs post dermatitis induction relative to control; type: functional, organism-based
Procedure, shortened: (§1)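 Male CD-1 mice (28–32 g) anesthetized with ketamine 145 mg/kg ip; right ear (about 1 cm2) given 80 μg croton oil in 15 μL acetone with test substance co-applied in acetone; controls irritant only; left ear untreated. Ears fixed in 10% formalin, paraffin-embedded, 10 μm sections stained hematoxylin-eosin or Giemsa, examined by light microscopy at set times after induction.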

[4] = test system: Mus musculus; assay: Antiinflammatory effect in CD1 mouse ear dermatitis model assessed as preservance of mast cell degranulation at 0.4 umol administered topically per cm'2 of ear measured after 6 hrs post dermatitis induction relative to control; type: functional, organism-based; procedure, shortened: as §1
[5] = test system: Mus musculus; assay: Antiinflammatory effect in CD1 mouse ear dermatitis model assessed as reduction in leukocyte infiltration-based myeloperoxidase at 0.4 umol administered topically per cm'2 of ear measured after 6 hrs post dermatitis induction relative to control; type: functional, organism-based
Procedure, shortened: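 CD-1 mice, croton oil 80 μg in acetone on right ear with topical test substance; ear punch (6 mm) homogenized in 0.1 M sodium acetate pH 4.2 with 0.1% HTAB, centrifuged 15000g 5 min; supernatant myeloperoxidase measured with TMB (2.83 mM) and 0.7 mM H2O2, 5 min at 25 °C, stopped with acetic acid, A620; duplicates; units = nM TMB oxidized/min.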

[6] = test system: Mus musculus; assay: Antiinflammatory effect in CD1 mouse ear dermatitis model assessed as reduction in vascular changes at 0.4 umol administered topically per cm'2 of ear measured after 6 hrs post dermatitis induction relative to control; type: functional, organism-based; procedure, shortened: as §1
[7] = test system: Mus musculus; assay: Antiinflammatory effect in CD1 mouse ear dermatitis model assessed as reduction in mast cell degranulation at 0.4 umol administered topically per cm'2 of ear measured after 6 hrs post dermatitis induction relative to control; type: functional, organism-based; procedure, shortened: as §1

Structure (SMILES): COc1cc(O)ccc1-c1cc2cc(CCCO)ccc2o1
- IC50 [1]: Dose-dependent effect
- pIC50 [1]: 4.42
- inhibition (INH) [2]: 13%

Structure (SMILES): C/C=C/c1ccc2oc(-c3ccc(O)cc3)c(C)c2c1 [RATANIAPHENOL II]
- inhibition (INH) [2]: 13%

Structure (SMILES): C/C=C/c1ccc2oc(-c3ccc(O)cc3OC)cc2c1 [RATANIAPHENOL III]
- IC50 [1]: Dose-dependent effect
- pIC50 [1]: 4.44
- inhibition (INH) [2]: 12%

Structure (SMILES): C/C=C/c1ccc2c(c1)[C@H](CO)[C@@H](c1ccc(O)cc1)O2
- inhibition (INH) [2]: 17%

Structure (SMILES): COc1ccc(-c2cc3cc(CCCO)ccc3o2)c(O)c1
- inhibition [3]: Active
- inhibition [4]: Active
- inhibition [5]: Active
- IC50 [1]: Dose-dependent effect
- pIC50 [1]: 4.37
- inhibition [6]: Active
- inhibition [7]: Active
- inhibition (INH) [2]: 25%

Structure (SMILES): C/C=C/c1ccc2c(c1)[C@@H](C)[C@H](c1ccc(O)cc1)O2
- inhibition [3]: Active
- inhibition [4]: Active
- inhibition [5]: Active
- inhibition [6]: Active
- inhibition [7]: Active
- inhibition (INH) [2]: 25%

Structure (SMILES): C/C=C/c1ccc2oc(-c3ccc(OC)cc3O)cc2c1 [RATANIAPHENOL I]
- IC50 [1]: Dose-dependent effect
- pIC50 [1]: 4.62
- inhibition (INH) [2]: 9%

Structure (SMILES): C[C@@H]1[C@H](C)[C@@H](c2ccc(O)cc2)O[C@H]1c1ccc(O)cc1
- inhibition (INH) [2]: 14%

Structure (SMILES): C/C=C/c1ccc2oc(-c3ccc(O)cc3O)cc2c1
- IC50 [1]: Dose-dependent effect
- pIC50 [1]: 4.66
- inhibition (INH) [2]: 15%

Structure (SMILES): C/C=C/c1ccc2oc(-c3ccc(O)cc3)cc2c1
- inhibition (INH) [2]: 14%

Structure (SMILES): C[C@@H]1[C@H](C)[C@@H](c2ccc(O)cc2)O[C@@H]1c1ccc(O)cc1
- inhibition (INH) [2]: 19%

— ChEMBL document CHEMBL2146414, “Lignan derivatives from Krameria lappacea roots inhibit acute inflammation in vivo and pro-inflammatory mediators in vitro” (J Nat Prod, 2011)
